Measured values taken from ChEMBL document CHEMBL2384906, “Biological activity, design, synthesis and structure activity relationship of some novel derivatives of curcumin containing sulfonamides” (Eur J Med Chem, 2013).
Values after ≈ are worked out from the molar mass of the structure shown. Active and inactive are the calls of the source. No cut-off for these calls is given here.

Experiments:
Bacillus cereus [1] = test: Antimicrobial activity against Bacillus cereus MTCC 7350 assessed as diameter of inhibition zone at 40 uM after 24 hrs by Kirby -Baur disc diffusion method; assay type: functional
Outline: (§1)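 Kirby-Bauer disc diffusion was used. Acetone stocks (160 µM) were serially doubled down to 80, 40 and 20 µM. 4 µL of each went onto 5 mm sterile paper discs, which were dried 30 min at 50 °C. Inoculum was 1.5 × 10⁸ CFU/mL diluted to 3 × 10² CFU/mL, and 50 µL was spread on Mueller-Hinton agar. After 24 h at 37 °C the inhibition-zone diameter was measured. Ciprofloxacin served as positive control.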

Salmonella typhi [2] = test: Antimicrobial activity against Salmonella typhi ATCC 23564 after 24 hrs by broth micro serial dilution method; assay type: functional, Salmonella enterica subsp. enterica serovar Typhi; conditions: Salmonella enterica, ATCC 23564, 24 h
Aspergillus niger [3] = test: Antifungal activity against Aspergillus niger MTCC 1108 after 48 hrs; assay type: functional
Trichoderma viride [4] = test: Antifungal activity against Trichoderma viride MTCC 1107 after 48 hrs; assay type: functional; conditions: MTCC 1107, 48 h
Trichoderma viride [5] = test: Antifungal activity against Trichoderma viride MTCC 1107 assessed as zone of inhibition at 80 uM after 48 hrs by disc diffusion method; assay type: functional; conditions: MTCC 1107, 48 h, read-out: IZ
Outline: (§2)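 Spores from 4-day potato dextrose agar cultures, suspended in sterile water at 1.5 × 10⁵ CFU/mL. 0.2 mL was spread on potato dextrose agar. 5 mm filter-paper discs soaked with test compound were laid on the lawn. Incubation was 48 h at 28 °C, then the inhibition zone was measured in mm. Fluconazole was the positive control and acetone the negative control.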

HepG2 = test: Cytotoxicity against human HepG2 cells after 24 hrs by MTT assay; assay type: functional, cell-based
Outline: (§3)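 The MTT assay seeded 5 × 10⁴ cells per well and grew them 24 h in RPMI 1640 with compound at 2.5–200 µM. Medium without cells was the blank and adriamycin the positive control. MTT was added for 4 h at 37 °C, formazan was solubilised, and absorbance was read at 570 nm. IC50 is the concentration that cuts viability 50% against untreated cells.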

Pseudomonas aeruginosa [6] = test: Antimicrobial activity against Pseudomonas aeruginosa ATCC 15499 after 24 hrs by broth micro serial dilution method; assay type: functional; conditions: ATCC 15499, 24 h
Outline: (§4)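 This was broth microdilution in autoclaved Mueller-Hinton broth. 150 µL of compound per well was serially diluted […], and 50 µL of test organism was added. Plates were incubated 24 h at 37 °C and optical density was read.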

Aspergillus niger [7] = test: Antifungal activity against Aspergillus niger MTCC 1108 assessed as zone of inhibition at 80 uM after 48 hrs by disc diffusion method; assay type: functional; outline: as §2
Curvularia lunata [8] = test: Antifungal activity against Curvularia lunata MTCC 581 assessed as zone of inhibition at 20 uM after 48 hrs by disc diffusion method; assay type: functional; outline: as §2
Curvularia lunata [9] = test: Antifungal activity against Curvularia lunata MTCC 581 after 48 hrs; assay type: functional; conditions: MTCC 581, 48 h
QG-56 = test: Cytotoxicity against human QG56 cells after 24 hrs by MTT assay; assay type: functional, cell-based; outline: as §3
Bacillus cereus [10] = test: Antimicrobial activity against Bacillus cereus MTCC 7350 after 24 hrs by broth micro serial dilution method; assay type: functional; conditions: MTCC 7350, 24 h; outline: as §4
Bacillus cereus [11] = test: Antimicrobial activity against Bacillus cereus MTCC 7350 assessed as diameter of inhibition zone at 20 uM after 24 hrs by Kirby -Baur disc diffusion method; assay type: functional; outline: as §1
Escherichia coli [12] = test: Antimicrobial activity against Escherichia coli ATCC 35218 assessed as diameter of inhibition zone at 80 uM after 24 hrs by Kirby -Baur disc diffusion method; assay type: functional; outline: as §1
Salmonella typhi [13] = test: Antimicrobial activity against Salmonella typhi ATCC 23564 assessed as diameter of inhibition zone at 40 uM after 24 hrs by Kirby -Baur disc diffusion method; assay type: functional; conditions: Salmonella enterica subsp. enterica serovar Typhi
Curvularia lunata [14] = test: Antifungal activity against Curvularia lunata MTCC 581 assessed as zone of inhibition at 40 uM after 48 hrs by disc diffusion method; assay type: functional; conditions: MTCC 581, 48 h, read-out: IZ; outline: as §2
Trichoderma viride [15] = test: Antifungal activity against Trichoderma viride MTCC 1107 assessed as zone of inhibition at 20 uM after 48 hrs by disc diffusion method; assay type: functional; outline: as §2
Pseudomonas aeruginosa [16] = test: Antimicrobial activity against Pseudomonas aeruginosa ATCC 15499 assessed as diameter of inhibition zone at 20 uM after 24 hrs by Kirby -Baur disc diffusion method; assay type: functional; outline: as §1
Salmonella typhi [17] = test: Antimicrobial activity against Salmonella typhi ATCC 23564 assessed as diameter of inhibition zone at 20 uM after 24 hrs by Kirby -Baur disc diffusion method; assay type: functional; conditions: Salmonella enterica subsp. enterica serovar Typhi
HeLa = test: Cytotoxicity against human HeLa cells after 24 hrs by MTT assay; assay type: functional, cell-based; outline: as §3
Mus musculus = test: Antiinflammatory activity in mouse assessed as inhibition of carrageenan-induced increase in paw volume at 200 mg/kg administered 1 hr prior to carrageenan challenge measured after 3 hrs relative to control; assay type: functional
Outline: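 Mice were fasted 2 h and placed in groups of five. Controls received saline i.p. Phenylbutazone was given at 100 mg/kg i.p., curcumin at 200 mg/kg i.p., and derivatives at 200 mg/kg. After 1 h, 0.1 mL of 1% carrageenan in saline was injected subplantar into the right hind paw. Paw volume was followed by plethysmometer for 3 h, and % inhibition was calculated as (Vc − Vt)/Vc × 100.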

Trichoderma viride [18] = test: Antifungal activity against Trichoderma viride MTCC 1107 assessed as zone of inhibition at 40 uM after 48 hrs by disc diffusion method; assay type: functional; conditions: MTCC 1107, 48 h, read-out: IZ; outline: as §2
Pseudomonas aeruginosa [19] = test: Antimicrobial activity against Pseudomonas aeruginosa ATCC 15499 assessed as diameter of inhibition zone at 40 uM after 24 hrs by Kirby -Baur disc diffusion method; assay type: functional; outline: as §1
Staphylococcus aureus [20] = test: Antimicrobial activity against Staphylococcus aureus ATCC 11632 assessed as diameter of inhibition zone at 80 uM after 24 hrs by Kirby -Baur disc diffusion method; assay type: functional; conditions: ATCC 11632, 24 h, read-out: DIZ; outline: as §1
Escherichia coli [21] = test: Antimicrobial activity against Escherichia coli ATCC 35218 after 24 hrs by broth micro serial dilution method; assay type: functional; conditions: ATCC 35218, 24 h; outline: as §4
Aspergillus flavus [22] = test: Antifungal activity against Aspergillus flavus MTCC 1021 after 48 hrs; assay type: functional
HCT-116 = test: Cytotoxicity against human HCT116 cells after 24 hrs by MTT assay; assay type: functional, cell-based; outline: as §3
Staphylococcus aureus [23] = test: Antimicrobial activity against Staphylococcus aureus ATCC 11632 assessed as diameter of inhibition zone at 40 uM after 24 hrs by Kirby -Baur disc diffusion method; assay type: functional; outline: as §1
Staphylococcus aureus [24] = test: Antimicrobial activity against Staphylococcus aureus ATCC 11632 after 24 hrs by broth micro serial dilution method; assay type: functional; conditions: ATCC 11632, 24 h; outline: as §4
Staphylococcus aureus [25] = test: Antimicrobial activity against Staphylococcus aureus ATCC 11632 assessed as diameter of inhibition zone at 20 uM after 24 hrs by Kirby -Baur disc diffusion method; assay type: functional; outline: as §1
Salmonella typhi [26] = test: Antimicrobial activity against Salmonella typhi ATCC 23564 assessed as diameter of inhibition zone at 80 uM after 24 hrs by Kirby -Baur disc diffusion method; assay type: functional, Salmonella enterica subsp. enterica serovar Typhi; conditions: Salmonella enterica, ATCC 23564, 24 h; read-out: DIZ
Curvularia lunata [27] = test: Antifungal activity against Curvularia lunata MTCC 581 assessed as zone of inhibition at 80 uM after 48 hrs by disc diffusion method; assay type: functional; conditions: MTCC 581, 48 h, read-out: IZ; outline: as §2
Pseudomonas aeruginosa [28] = test: Antimicrobial activity against Pseudomonas aeruginosa ATCC 15499 assessed as diameter of inhibition zone at 80 uM after 24 hrs by Kirby -Baur disc diffusion method; assay type: functional; conditions: ATCC 15499, 24 h, read-out: DIZ; outline: as §1
Bacillus cereus [29] = test: Antimicrobial activity against Bacillus cereus MTCC 7350 assessed as diameter of inhibition zone at 80 uM after 24 hrs by Kirby -Baur disc diffusion method; assay type: functional; conditions: MTCC 7350, 24 h, read-out: DIZ; outline: as §1
Aspergillus flavus [30] = test: Antifungal activity against Aspergillus flavus MTCC 1021 assessed as zone of inhibition at 80 uM after 48 hrs by disc diffusion method; assay type: functional; outline: as §2
Escherichia coli [31] = test: Antimicrobial activity against Escherichia coli ATCC 35218 assessed as diameter of inhibition zone at 40 uM after 24 hrs by Kirby -Baur disc diffusion method; assay type: functional; outline: as §1
Escherichia coli [32] = test: Antimicrobial activity against Escherichia coli ATCC 35218 assessed as diameter of inhibition zone at 20 uM after 24 hrs by Kirby -Baur disc diffusion method; assay type: functional; outline: as §1

SMILES: COc1cc(/C=C/c2noc(/C=C/c3ccc(O)c(OC)c3)c2/N=N/c2ccc(S(=O)(=O)Nc3nc(C)cc(C)n3)cc2)ccc1O
- zone of inhibition at 40 µM (Bacillus cereus [1]; MTCC 7350, 24 h, read-out: DIZ): 9 mm
- MIC (Salmonella typhi [2]): > 80 µM
- MIC (Aspergillus niger [3]; MTCC 1108, 48 h): > 80 µM
- MIC (Trichoderma viride [4]): 80 µM (≈ 52.4 µg/mL)
- zone of inhibition at 80 µM (Trichoderma viride [5]): 13 mm
- IC50 (HepG2): Not Active
- MIC (Pseudomonas aeruginosa [6]): 80 µM (≈ 52.4 µg/mL)
- inhibition zone (IZ) (Aspergillus niger [7]): inactive
- zone of inhibition at 20 µM (Curvularia lunata [8]; MTCC 581, 48 h, read-out: IZ): 9 mm
- MIC (Curvularia lunata [9]): 80 µM (≈ 52.4 µg/mL)
- IC50 (QG-56): Not Active
- MIC (Bacillus cereus [10]): > 80 µM
- diameter of the inhibition zone (DIZ) (Bacillus cereus [11]): inactive
- diameter of the inhibition zone (DIZ) (Escherichia coli [12]): inactive
- diameter of the inhibition zone (DIZ) (Salmonella typhi [13]): inactive
- zone of inhibition at 40 µM (Curvularia lunata [14]): 11 mm
- zone of inhibition at 20 µM (Trichoderma viride [15]; MTCC 1107, 48 h, read-out: IZ): 9 mm
- diameter of the inhibition zone (DIZ) (Pseudomonas aeruginosa [16]): inactive
- diameter of the inhibition zone (DIZ) (Salmonella typhi [17]): inactive
- IC50 (HeLa): Not Active
- inhibition in vivo at 200 mg/kg (Mus musculus): 41.9%
- zone of inhibition at 40 µM (Trichoderma viride [18]): 11 mm
- zone of inhibition at 40 µM (Pseudomonas aeruginosa [19]; ATCC 15499, 24 h, read-out: DIZ): 10 mm
- zone of inhibition at 80 µM (Staphylococcus aureus [20]): 12 mm
- MIC (Escherichia coli [21]): > 80 µM
- MIC (Aspergillus flavus [22]; MTCC 1021, 48 h): > 80 µM
- IC50 (HCT-116): Not Active
- diameter of the inhibition zone (DIZ) (Staphylococcus aureus [23]): inactive
- MIC (Staphylococcus aureus [24]): > 80 µM
- diameter of the inhibition zone (DIZ) (Staphylococcus aureus [25]): inactive
- zone of inhibition at 80 µM (Salmonella typhi [26]): 10 mm
- zone of inhibition at 80 µM (Curvularia lunata [27]): 13 mm
- zone of inhibition at 80 µM (Pseudomonas aeruginosa [28]): 15 mm
- zone of inhibition at 80 µM (Bacillus cereus [29]): 11 mm
- inhibition zone (IZ) (Aspergillus flavus [30]): inactive

SMILES: COc1cc(/C=C/c2noc(/C=C/c3ccc(O)c(OC)c3)c2/N=N/c2ccc(S(=O)(=O)Nc3cc(C)on3)cc2)ccc1O
- diameter of the inhibition zone (DIZ) (Bacillus cereus [1]): inactive
- MIC (Aspergillus niger [3]): inactive
- MIC (Trichoderma viride [4]): > 80 µM
- zone of inhibition at 80 µM (Trichoderma viride [5]): 12 mm
- diameter of the inhibition zone (DIZ) (Escherichia coli [31]): inactive
- IC50 (HepG2): Not Active
- MIC (Pseudomonas aeruginosa [6]): > 80 µM
- inhibition zone (IZ) (Aspergillus niger [7]): inactive
- inhibition zone (IZ) (Curvularia lunata [8]): inactive
- MIC (Curvularia lunata [9]): > 80 µM
- IC50 (QG-56): Not Active
- MIC (Bacillus cereus [10]): > 80 µM
- diameter of the inhibition zone (DIZ) (Bacillus cereus [11]): inactive
- zone of inhibition at 80 µM (Escherichia coli [12]; ATCC 35218, 24 h, read-out: DIZ): 9 mm
- zone of inhibition at 40 µM (Curvularia lunata [14]): 9 mm
- diameter of the inhibition zone (DIZ) (Escherichia coli [32]): inactive
- inhibition zone (IZ) (Trichoderma viride [15]): inactive
- diameter of the inhibition zone (DIZ) (Pseudomonas aeruginosa [16]): inactive
- IC50 (HeLa): Not Active
- inhibition in vivo at 200 mg/kg (Mus musculus): 22.5%
- zone of inhibition at 40 µM (Trichoderma viride [18]): 9 mm
- diameter of the inhibition zone (DIZ) (Pseudomonas aeruginosa [19]): inactive
- zone of inhibition at 80 µM (Staphylococcus aureus [20]): 9 mm
- MIC (Escherichia coli [21]): > 80 µM
- MIC (Aspergillus flavus [22]): inactive
- IC50 (HCT-116): Not Active
- diameter of the inhibition zone (DIZ) (Staphylococcus aureus [23]): inactive
- MIC (Staphylococcus aureus [24]): > 80 µM
- diameter of the inhibition zone (DIZ) (Staphylococcus aureus [25]): inactive
- zone of inhibition at 80 µM (Curvularia lunata [27]): 12 mm
- zone of inhibition at 80 µM (Pseudomonas aeruginosa [28]): 9 mm
- zone of inhibition at 80 µM (Bacillus cereus [29]): 9 mm
- inhibition zone (IZ) (Aspergillus flavus [30]): inactive
